Results published in ChEMBL document CHEMBL4715780, “Biological evaluation of tetracationic compounds based on two 1,4-diazabicyclo[2.2.2]octane moieties connected by different linkers” (Bioorg Med Chem, 2016).

Columns and labels:
Staphylococcus aureus [1] = assay: Antibacterial activity against […] Staphylococcus aureus ATCC 25923 assessed as concentration required to inhibit visible growth by CLSI protocol based serial microdilution method; type: functional
Escherichia coli [2] = assay: Antibacterial activity against Escherichia coli ATCC 25922 assessed as concentration required to inhibit visible growth by CLSI protocol based serial microdilution method; type: functional
Escherichia coli [3] = assay: Antibacterial activity against Escherichia coli ATCC 25922 assessed as bacterial growth inhibition by CLSI protocol based serial microdilution method; type: functional
Salmonella typhimurium [4] = assay: Antibacterial activity against Salmonella enterica ATCC 14028 assessed as concentration required to inhibit visible growth by CLSI protocol based serial microdilution method; type: functional, Salmonella enterica subsp. enterica serovar Typhimurium
Salmonella typhimurium [5] = assay: Antibacterial activity against Salmonella enterica ATCC 14028 assessed as bacterial growth inhibition by CLSI protocol based serial microdilution method; type: functional, Salmonella enterica subsp. enterica serovar Typhimurium
Candida albicans = assay: Antifungal activity against Candida albicans CEMTC 34 assessed as fungal growth inhibition by CLSI protocol based serial microdilution method; type: functional
Method in brief: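 Candida albicans grown in Sabouraud dextrose broth with two-fold serial compound dilutions from water stocks; final inoculum about 5 × 10⁵ CFU/mL. Incubated at 37 °C with orbital shaking (580 rpm). MIC is the lowest concentration preventing growth, by absorbance at 595 nm. MFC is the lowest concentration with no visible growth. Duplicates in two separate experiments.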

Staphylococcus aureus [6] = assay: Antibacterial activity against methicillin-resistant Staphylococcus aureus CEMTC 707 assessed as concentration required to inhibit visible growth by CLSI protocol based serial microdilution method; type: functional
Staphylococcus aureus [7] = assay: Antibacterial activity against methicillin-resistant Staphylococcus aureus CEMTC 707 assessed as bacterial growth inhibition by CLSI protocol based serial microdilution method; type: functional
Staphylococcus aureus [8] = assay: Antibacterial activity against methicillin-resistant Staphylococcus aureus CEMTC 1732 assessed as bacterial growth inhibition by CLSI protocol based serial microdilution method; type: functional
Staphylococcus aureus [9] = assay: Antibacterial activity against methicillin-resistant Staphylococcus aureus CEMTC 1733 assessed as concentration required to inhibit visible growth by CLSI protocol based serial microdilution method; type: functional
Staphylococcus aureus [10] = assay: Antibacterial activity against methicillin-resistant Staphylococcus aureus CEMTC 1850 assessed as concentration required to inhibit visible growth by CLSI protocol based serial microdilution method; type: functional
Staphylococcus aureus [11] = assay: Antibacterial activity against methicillin-resistant Staphylococcus aureus CEMTC 1850 assessed as bacterial growth inhibition by CLSI protocol based serial microdilution method; type: functional
Pseudomonas aeruginosa [12] = assay: Bactericidal activity against Pseudomonas aeruginosa ATCC 9027 assessed as colony forming unit at 10 ug/ml measured at 4 hrs by time kill assay (reference value: 1.2 x 10^7 CFU/ml); type: functional; conditions: dose 10 µg/ml
Method in brief: (§1)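 Overnight Pseudomonas aeruginosa culture adjusted in Mueller–Hinton broth to about 2.5 × 10⁵ CFU/mL. Compound added at 2.5, 5 or 10 µg/mL, then incubated at 37 °C with shaking (580 rpm) for 22 h. Viable colonies counted on plates at 2, 4, 6, 8 and 22 h. Quantification limit 100 CFU/mL; triplicate.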

Pseudomonas aeruginosa [13] = assay: Bactericidal activity against Pseudomonas aeruginosa ATCC 9027 assessed as colony forming unit at 5 ug/ml measured at 22 hrs by time kill assay (reference value: 1.7 x 10^9 CFU/ml); type: functional; conditions: dose 5 µg/ml; method in brief: as §1
Pseudomonas aeruginosa [14] = assay: Bactericidal activity against Pseudomonas aeruginosa ATCC 9027 assessed as colony forming unit at 2.5 ug/ml measured at 8 hrs by time kill assay (reference value: 2.7 x 10^8 CFU/ml); type: functional; conditions: dose 2.5 µg/ml; method in brief: as §1
Pseudomonas aeruginosa [15] = assay: Bactericidal activity against Pseudomonas aeruginosa ATCC 9027 assessed as colony forming unit at 2.5 ug/ml measured at 22 hrs by time kill assay (reference value: 1.7 x 10^9 CFU/ml); type: functional; conditions: dose 2.5 µg/ml; method in brief: as §1
Pseudomonas aeruginosa [16] = assay: Bactericidal activity against Pseudomonas aeruginosa ATCC 9027 assessed as reduction in colony forming unit at 10 ug/ml measured at 2 hrs by time kill assay relative to control; type: functional; design: scale not given: the % may be the effect or the level left; conditions: dose 10 µg/ml; method in brief: as §1
Pseudomonas aeruginosa [17] = assay: Bactericidal activity against Pseudomonas aeruginosa ATCC 9027 assessed as reduction in colony forming unit at 10 ug/ml measured at 4 hrs by time kill assay relative to control; type: functional; design: scale not given: the % may be the effect or the level left; conditions: dose 10 µg/ml; method in brief: as §1
Pseudomonas aeruginosa [18] = assay: Bactericidal activity against Pseudomonas aeruginosa ATCC 9027 assessed as reduction in colony forming unit at 10 ug/ml measured at 22 hrs by time kill assay relative to control; type: functional; design: scale not given: the % may be the effect or the level left; conditions: dose 10 µg/ml; method in brief: as §1
Pseudomonas aeruginosa [19] = assay: Bactericidal activity against Pseudomonas aeruginosa ATCC 9027 assessed as reduction in colony forming unit at 5 ug/ml measured at 6 hrs by time kill assay relative to control; type: functional; design: scale not given: the % may be the effect or the level left; conditions: dose 5 µg/ml; method in brief: as §1
Pseudomonas aeruginosa [20] = assay: Bactericidal activity against Pseudomonas aeruginosa ATCC 9027 assessed as reduction in colony forming unit at 2.5 ug/ml measured at 2 hrs by time kill assay relative to control; type: functional; design: scale not given: the % may be the effect or the level left; conditions: dose 2.5 µg/ml; method in brief: as §1
Pseudomonas aeruginosa [21] = assay: Bactericidal activity against Pseudomonas aeruginosa ATCC 9027 assessed as reduction in colony forming unit at 2.5 ug/ml measured at 4 hrs by time kill assay relative to control; type: functional; design: scale not given: the % may be the effect or the level left; conditions: dose 2.5 µg/ml; method in brief: as §1
Staphylococcus aureus [22] = assay: Bactericidal activity against […] Staphylococcus aureus ATCC 25923 assessed as colony forming unit at 5 ug/ml measured at 22 hrs by time kill assay (reference value: 2.9 x 10^9 CFU/ml); type: functional; conditions: dose 5 µg/ml
Method in brief: (§2)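 S. aureus overnight culture was adjusted in MHB to ~8 × 10⁵ CFU/mL. Compound was added and the mixture incubated at 37 °C with shaking (580 rpm) for 22 h. Aliquots were plated for colony counts at 2, 4, 6, 8 and 22 h, with a quantification limit of 100 CFU/mL. Runs were done in triplicate.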

Staphylococcus aureus [23] = assay: Bactericidal activity against […] Staphylococcus aureus ATCC 25923 assessed as colony forming unit at 2.5 ug/ml measured at 4 hrs by time kill assay (reference value: 7.8 x 10^6 CFU/ml); type: functional; conditions: dose 2.5 µg/ml; method in brief: as §2
Staphylococcus aureus [24] = assay: Bactericidal activity against […] Staphylococcus aureus ATCC 25923 assessed as colony forming unit at 2.5 ug/ml measured at 8 hrs by time kill assay (reference value: 2.7 x 10^8 CFU/ml); type: functional; conditions: dose 2.5 µg/ml; method in brief: as §2
Staphylococcus aureus [25] = assay: Bactericidal activity against […] Staphylococcus aureus ATCC 25923 assessed as colony forming unit at 2.5 ug/ml measured at 22 hrs by time kill assay (reference value: 2.9 x 10^9 CFU/ml); type: functional; conditions: dose 2.5 µg/ml; method in brief: as §2
Staphylococcus aureus [26] = assay: Bactericidal activity against […] Staphylococcus aureus ATCC 25923 assessed as colony forming unit at 1.25 ug/ml measured at 8 hrs by time kill assay (reference value: 2.7 x 10^8 CFU/ml); type: functional; conditions: dose 1.25 µg/ml; method in brief: as §2
[27] = Selectivity index, ratio of CC50 for HEK293T cells assessed as reduction in cell viability measured after 24 hrs by MTT assay to MIC for Pseudomonas aeruginosa ATCC 9027 assessed as bacterial growth inhibition by CLSI protocol based serial microdilution method; type: toxicity; conditions: human, read-out: Selectivity Index
[28] = Selectivity index, ratio of CC50 for HEK293T cells assessed as reduction in cell viability measured after 24 hrs by MTT assay to MIC for Citrobacter freundii ATCC 8090 assessed as bacterial growth inhibition by CLSI protocol based serial microdilution method; type: toxicity; conditions: human, read-out: Selectivity Index
[29] = Cytotoxicity against MDCK cells assessed as cell death incubated for 48 hrs by MTT assay; type: cell-based, Canis lupus familiaris; conditions: dog

SMILES | MBC (Staphylococcus aureus [1]) [µg/mL] | MBC (Escherichia coli [2]) [µg/mL] | MIC (Escherichia coli [3]) [µg/mL] | MBC (Salmonella typhimurium [4]) [µg/mL] | MIC (Salmonella typhimurium [5]) [µg/mL] | MIC (Candida albicans) [µg/mL] | MBC (Staphylococcus aureus [6]) [µg/mL] | MIC (Staphylococcus aureus [7]) [µg/mL] | MIC (Staphylococcus aureus [8]) [µg/mL] | MBC (Staphylococcus aureus [9]) [µg/mL] | MBC (Staphylococcus aureus [10]) [µg/mL] | MIC (Staphylococcus aureus [11]) [µg/mL] | Activity (Pseudomonas aeruginosa [12]) [CFU/ml] | Activity (Pseudomonas aeruginosa [13]) [CFU/ml] | Activity (Pseudomonas aeruginosa [14]) [CFU/ml] | Activity (Pseudomonas aeruginosa [15]) [CFU/ml] | Activity (Pseudomonas aeruginosa [16]) | Activity (Pseudomonas aeruginosa [17]) | Activity (Pseudomonas aeruginosa [18]) | Activity (Pseudomonas aeruginosa [19]) | also measured
CCCCCCCCCCCC[N+]12CC[N+](CCC[N+]34CC[N+](CCCCCCCCCCCC)(CC3)CC4)(CC1)CC2 | 1.2 | 3.1 | 1.6 | 3.1 | 1.6 | 3.1 | 1 | 0.5 | 0.5 | 1 | 1 | 1 | <100 | <100 | <100 | <100 | >=99.9% | >=99.9% | >=99.9% | >=99.9% | Activity (Pseudomonas aeruginosa [20]): >=99.9%; Activity (Pseudomonas aeruginosa [21]): >=99.9%; Activity (Staphylococcus aureus [22]): <100 CFU/ml; Activity (Staphylococcus aureus [23]): <100 CFU/ml; Activity (Staphylococcus aureus [24]): <100 CFU/ml; Activity (Staphylococcus aureus [25]): <100 CFU/ml; Activity (Staphylococcus aureus [26]): <100 CFU/ml; selectivity ratio at 24 h [27]: 4; selectivity ratio at 24 h [28]: 4; CC50 at 48 h [29]: 12.8 µg/mL
CCCCCCCCCCCC[N+]12CC[N+](Cc3ccccc3C[N+]34CC[N+](CCCCCCCCCCCC)(CC3)CC4)(CC1)CC2 | 1.2 | 3.1 | 1.6 | 3.1 | 16 | 3.1 | 1 | 0.5 | 0.5 | 1 | 1 | 0.5 | <100 | <100 | 300 | 100 | ≥ 99.9% | >=99.9% | >=99.9% | >=99.9% | Activity (Pseudomonas aeruginosa [20]): >=90%; Activity (Pseudomonas aeruginosa [21]): >=99.9%; Activity (Staphylococcus aureus [22]): <100 CFU/ml; Activity (Staphylococcus aureus [23]): <100 CFU/ml; Activity (Staphylococcus aureus [24]): <100 CFU/ml; Activity (Staphylococcus aureus [25]): <100 CFU/ml; Activity (Staphylococcus aureus [26]): <100 CFU/ml; selectivity ratio at 24 h [27]: 3; selectivity ratio at 24 h [28]: 3; CC50 at 48 h [29]: 1.9 µg/mL
